Experimental data pooled from the literature.
Protocols differ between the studies behind these lines.

SMILES	species	matrix	route	dose	notes	Cmax
C=CC(=O)N1CC2CC(n3nc(-c4ccc(C(=O)Nc5ccccn5)cc4)c4c(N)ncnc43)CC2C1 (stereo not shown)	SCID mouse	plasma	oral	3 mg/kg	–	703 ng/mL
CN1CCC[C@H](CN2c3ccccc3Sc3ccccc32)C1.O=C(O)CCC(=O)O	mouse	plasma	oral	64 mg/kg	single dose	1540 ng/mL
CC=Cc1ccc(O)c(OC)c1	mouse	brain	intranasal	100 mg/kg	–	4340 ng/g
CN1C(=O)c2ccccc2[S@+]([O-])c2ccc(C(=O)NCCc3cccs3)cc21	male C57BL/6 mouse	brain	intraperitoneal	30 mg/kg	single dose	1720 ng/g
Cc1nc(-c2cnc(NC(C)C)n(C)c2=O)ccc1Oc1ccnc(-c2cnn(C)c2)c1	female mouse	plasma	oral	7.5 mg/kg	single dose	4450 ng/mL
Nc1ncc(-c2ccncc2)nc1Nc1ccc2[nH]ccc2c1	male C57BL/6 mouse	plasma	oral	30 mg/kg	–	7 µM
Cc1ccc(NC(=O)c2ccc(CN3CCN(C)CC3)cc2)cc1Nc1nccc(-c2cncc(-c3oncc3C)c2)n1	male C57BL/6 mouse	plasma	oral	100 mg/kg/day	–	5060 ng/mL
CCc1cc(OC)c2nccc(N3CCc4c(cc(Cn5ccnc5)cc4-c4cn(C)nc4C(F)(F)F)C3=O)c2c1	male CD-1 mouse	plasma	oral	50 mg/kg	–	29000 ng/mL
CC(=O)O[C@H]1C(=O)[C@@]2(C)[C@H]([C@H](OC(=O)c3ccccc3)[C@]3(O)C[C@H](OC(=O)[C@H](O)[C@@H](NC(=O)c4ccccc4)c4ccccc4)C(C)=C1C3(C)C)[C@]1(OC(C)=O)CO[C@@H]1C[C@@H]2O	SCID mouse	plasma	intraperitoneal	10 mg/kg	single dose	2100 ng/mL
COc1nc(-c2cc(C)c(N[C@@H](C)c3cc(F)cc(F)c3)nn2)ccc1-n1cnc(C)c1	male CD-1 mouse	plasma	intravenous	1 mg/kg	single dose	699 ng/mL
Cn1cnc2c(F)c(Nc3ccc(Br)cc3Cl)c(C(=O)NOCCO)cc21	nude mouse	liver	oral	5 mg/kg	single dose, tumour-bearing	1340 ng/g
OC[C@H]1O[C@@H](c2ccc(Cl)c(Cc3ccc(O[C@H]4CCOC4)cc3)c2)[C@H](O)[C@@H](O)[C@@H]1O	CD-1 mouse	plasma	oral	10 mg/kg	–	2460 ng/mL
CCn1ncc2c(Nc3ccc(OC(F)(F)F)cc3)ncnc21	male BALB/c mouse	plasma	oral	20 mg/kg	–	263 ng/mL
CC(C)(O)c1cn(-c2ccc(-c3ccc(CO)c(S(C)(=O)=O)c3)cc2)c(Cc2ccccc2Cl)n1	male C57BL/6 mouse	serum	oral	10 mg/kg	–	3.2 µM
COc1ccc2nc(-c3ccccn3)c(N(C)c3ccc(F)cc3)n2c1	male CD-1 mouse	plasma	oral	50 mg/kg	fasted	1440 ng/mL
COc1cc(OC)c2nccc(N3CCc4c(cc(Cn5ccnc5)cc4-c4cn(C)nc4C(F)(F)F)C3=O)c2c1	male CD-1 mouse	plasma	oral	50 mg/kg	–	19700 ng/mL
COc1cc2c(Nc3ccc(Cl)c(Cl)c3F)ncnc2cc1OC[C@@H]1C[C@@H]2CN(C)C[C@@H]2C1	FVB mouse	brain	oral	70 mg/kg	single dose	7570 ng/g

SMILES	species	matrix	route	dose	notes	Cmax
Cc1c(C(=O)NN2CCCCC2)nn(-c2ccc(Cl)cc2Cl)c1-c1ccc(Cl)cc1	mouse	plasma	oral	20 µmol/kg	single dose	1.05 µM
NC1(C(=O)N[C@@H](CCO)c2ccc(Cl)cc2)CCN(c2ncnc3[nH]ccc23)CC1	male Swiss mouse	plasma	intraperitoneal	25 mg/kg	single dose	~8 µM
COc1cc(C(=O)N2CCC(N3CCN(C)CC3)CC2)ccc1Nc1ncc2c(n1)N(C)c1ccccc1C(=O)N2C	mouse	plasma	oral	10 mg/kg	–	1620 ng/mL
CC(C)(C)c1ccc(O)c(CN(Cc2cc(C(C)(C)C)ccc2O)C2CCC(NC(N)=O)CC2)c1 (stereo not shown)	male C57BL/6 mouse	plasma	intraperitoneal	10 mg/kg	single dose	2240 ng/mL
CCc1ccc(Cc2cc([C@@H]3O[C@H](CO)[C@@H](O)[C@H](O)[C@H]3O)cc3c2CCC3)cc1	male C57BL/6 mouse	plasma	intravenous	1 mg/kg	–	1300 ng/mL
CC(C)(O)c1cn(-c2ccc(-c3cc(F)c(CO)c(S(C)(=O)=O)c3)cc2)c(C(C)(C)c2cccc(F)c2Cl)n1	male C57BL/6 mouse	serum	oral	10 mg/kg	–	1.9 µM
CCN1CCN(Cc2cc(NC(=O)c3ccc(C)c(-c4ccc5nc(NC(=O)C6CC6)cn5n4)c3)cc(C(F)(F)F)c2)CC1	Swiss mouse	plasma	intraperitoneal	3 mg/kg	–	340 ng/mL
CS(=O)(=O)CCNCc1ccc(-c2ccc3ncnc(Nc4ccc(OCc5cccc(F)c5)c(Cl)c4)c3c2)o1	nude mouse	plasma	oral	100 mg/kg	single dose	15200 ng/mL
COc1ccc(C(O)COc2ccc(-c3csc(-c4ccc(OCC(O)c5ccc(OC)c(OC)c5)cc4)n3)cc2)cc1OC (stereo not shown)	C57BL/6 mouse	plasma	oral	30 mg/kg	–	5980 ng/mL
CNC(=O)c1cc(Oc2ccc(NC(=O)Nc3ccc(Cl)c(C(F)(F)F)c3)c(F)c2)cc[n+]1[O-]	mouse	plasma	oral	10 mg/kg	single dose	360 ng/mL
CNC(=O)[C@H](Cc1c[nH]cn1)NC(=O)CN(CCCc1ccccc1)CC(=O)OC	male C57BL/6 mouse	plasma	intraperitoneal	30 mg/kg	–	3800 ng/mL
CC[C@H](C)[C@@H]1NC(=O)[C@@](C)(NC(=O)[C@H](CCCNC(=N)N)NC(=O)[C@H](CC(C)C)NC(=O)[C@@H](NC(=O)[C@H](CCC(N)=O)NC(=O)[C@H](CC(C)C)NC(C)=O)[C@@H](C)O)CCCC=CCCC[C@@](C)(C(=O)N[C@@H](CC(C)C)C(=O)N[C@@H](Cc2ccc3ccccc3c2)C(N)=O)NC(=O)[C@H](CCCNC(=N)N)NC(=O)[C@H](CCC(N)=O)NC1=O	male BALB/c mouse	plasma	intravenous	10 mg/kg	–	86 µM
CC1(C)CC[C@]2(C(=O)O)CC[C@]3(C)C(=CC[C@@H]4[C@@]5(C)C[C@@H](O)[C@H](OC(=O)/C=C/c6ccc(O)cc6)C(C)(C)[C@@H]5CC[C@]43C)[C@@H]2C1 (relative stereo)	mouse	brain	intraperitoneal	85 µmol/kg	single dose	1.75 µM
COc1ccc([C@@]23Oc4cc(OC)cc(OC)c4[C@]2(O)[C@H](O)[C@H](C(=O)N(C)C)[C@H]3c2ccccc2)cc1	mouse	plasma	intravenous	5 mg/kg	–	~11 µM
COc1nc(-c2cc(C)c(N[C@@H](C)c3ccc(F)cc3)nn2)ccc1-n1cnc(C)c1	male CD-1 mouse	plasma	oral	5 mg/kg	single dose	1530 ng/mL
CSc1cc(Oc2ccnc3[nH]c(=O)cnc23)ccc1NC(=O)Nc1cc(C(C)(C)C)nn1-c1ccccc1	BALB/c mouse	plasma	oral	10 mg/kg	–	54.2 µM
CNC(=O)c1cc(OC)cc2c(N3CCc4c(cc(Cn5ccnc5)cc4-c4cn(C)nc4C(F)(F)F)C3=O)ccnc12	male CD-1 mouse	plasma	oral	50 mg/kg	–	46100 ng/mL
